From ChEMBL document CHEMBL1671864, “First assessment in humans of the safety, tolerability, pharmacokinetics, and ex vivo pharmacodynamic antimalarial activity of the new artemisinin derivative artemisone” (Antimicrob Agents Chemother, 2008) come the findings set out here.

A short description of data set [1]: Apparent volume of distribution with respect to the bioavailability in healthy human at 80 mg, po administered as single immediate release tablets during 10 hrs overnight fasting state. The data set is classed as ADME, organism-based. The conditions noted are these: in vivo, read-out: Vc/F. The method, boiled down:
(§1)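 Single ascending oral doses in healthy Caucasian men, given fasted (10-h overnight) with 240 ml water: 10, 20, 30 or 40 mg as oral solution, or 80 mg as IR tablets. Parent plasma levels by LC/MS-MS over 0.25–14 h. Noncompartmental analysis: kel by terminal-phase least-squares regression, AUC extrapolated to infinity, CL/F = dose/AUC, V/F = CL/F÷kel.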

Data set [2] relates to Homo sapiens. In words: Toxicity in healthy human assessed as occurrence of adverse event at 40 mg, po administered daily for 3 days as two 20-mg immediate-release tablets during 10 hrs overnight fasting state. The format is organism-based. The settings on record: in vivo. The method in brief: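 3-day daily oral tablet dosing in healthy Caucasian men (8 active, 4 placebo per dose). Adverse events were collected by open questioning and spontaneous report. Severity was graded mild (daily activities unaffected), moderate (some interference) or severe (activities not completed).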

Data set [3] is described as follows: Apparent oral clearance in healthy human at 80 mg, po administered as four 20 mg immediate release tablets daily for 3 days during 10 hrs overnight fasting state measured after 3 day. The format is ADME, organism-based. The conditions noted are these: in vivo. The method in brief:
(§2)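 Healthy Caucasian males took 40 mg (2×20-mg IR tablets) or 80 mg (4 tablets) orally daily for 3 days after a 10-h fast. Plasma parent drug was measured by LC/MS-MS from predose to 14 h after the first and third doses. Noncompartmental analysis: AUC by log-linear trapezoid extrapolated via kel, CL/F = dose/AUC, V/F = CL/F÷kel, geometric means.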

A short description of data set [4]: AUC in healthy human plasma at 40 mg, po administered as two 20 mg immediate release tablets daily for 3 days during 10 hrs overnight fasting state measured after 3 day. The data set is classed as ADME, organism-based. The arrangement: dose 40 mg, time < 10 hr, route oral. The method, boiled down:
as §2

A short description of data set [5]: Tmax in healthy human plasma at 10 mg, po administered as single ascending doses as solution during 10 hrs overnight fasting state. The data set is classed as ADME, organism-based. The method in brief: (§3)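 Healthy Caucasian male volunteers, randomized within each dose group against placebo, given a single oral solution with 240 ml water after a 10-h overnight fast. Plasma sampled predose and at 0.25–14 h, quantified by LC/MS-MS (MRM, deuterated internal standard). Tmax read directly from individual noncompartmental concentration–time data.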

A short description of data set [6]: Apparent oral clearance in healthy human at 80 mg, po administered as single immediate release tablets during 10 hrs overnight fasting state. The settings on record: in vivo. The data set is classed as ADME, organism-based. The method, boiled down: as §1
A short description of data set [7]: Tmax in healthy human plasma at 20 mg, po administered as single ascending doses as solution during 10 hrs overnight fasting state. The data set is classed as ADME, organism-based. The method in brief:
as §3

Data set [8] can be described thus: Cmax in healthy human plasma at 10 mg, po administered as single ascending doses as solution during 10 hrs overnight fasting state. The data set is classed as ADME, organism-based. Also on record: dose 10 mg, route oral. The method, boiled down: (§4)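 Healthy Caucasian male volunteers, single oral dose with 240 ml water after a 10-h overnight fast. Heparinised venous blood was drawn predose and at 0.25–14 h. Plasma was stored frozen. Parent drug and metabolites M1–M3 were measured by LC/MS-MS (MRM, deuterated internal standard). Noncompartmental analysis gave Cmax observed, t1/2 = 0.693/kel (terminal regression) and MRT = AUMC/AUC. Values are geometric means.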

Data set [9] is described as follows: Half life in healthy human plasma at 80 mg, po administered as four 20 mg immediate release tablets daily for 3 days during 10 hrs overnight fasting state measured after 3 day. The format is ADME, organism-based. The method in brief:
(§5)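 Healthy Caucasian males took tablets once daily for 3 days with 240 ml water after a 10-h fast. Heparinised blood was drawn predose and at 0.25–14 h after the first and last doses. Plasma parent drug and metabolites M1–M3 were measured by LC/MS-MS (MRM, deuterated internal standard). Noncompartmental analysis gave Cmax observed, t1/2 = 0.693/kel and MRT = AUMC/AUC. Values are geometric means.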

A further data set concerns Plasmodium falciparum. In words: Antimalarial activity against Plasmodium falciparum K1 in human plasma assessed as inhibition of hypoxanthine uptake by intraerythrocytic malaria parasites by hypoxanthine incorporation assay. The format is functional, organism-based. The method, boiled down:
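K1 or TM90-C2A parasites were sorbitol-synchronized and cultured in RPMI 1640. Drug was diluted in drug-free human serum (0.04–40 ng/ml) or subject plasma was diluted twofold (8–8,192). Parasites were added at 2% hematocrit, 1% parasitemia (>95% rings), and [3H]hypoxanthine uptake was measured over 48 h. IC50 or ID50 came from concentration or dilution-response curves. Equivalent concentration = ID50 × IC50.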

For data set [10], the system named is Plasma. In words: Ratio of Cmax in healthy human plasma at 80 mg, po administered as four 20 mg immediate release tablets daily for 3 days during 10 hrs overnight fasting state measured after 1 day to Cmax in healthy human plasma at 80 mg, po administered as four 20 mg immediate release tablets daily for 3 days during 10 hrs overnight fasting state measured after 3 day. The conditions noted are these: in vivo. The format is ADME, organism-based. The method, boiled down:
(§6)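 Healthy Caucasian men took tablets daily for 3 days with 240 ml water after 10-h fast. Plasma sampled 0.25–14 h after first and last doses, artemisone measured by LC/MS-MS. Accumulation ratio is Cmax or AUC0-∞ after last dose divided by that after first dose. Noncompartmental analysis, geometric means with 95% CI.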

A short description of data set [11]: AUC in healthy human plasma at 20 mg, po administered as single ascending doses as solution during 10 hrs overnight fasting state. The format is ADME, organism-based. Also on record: time < 10 hr, dose 20 mg, route oral. The method in brief: as §1
Data set [12] concerns Plasma. In words: Ratio of Cmax in healthy human plasma at 40 mg, po administered as two 20 mg immediate release tablets daily for 3 days during 10 hrs overnight fasting state measured after 1 day to Cmax in healthy human plasma at 40 mg, po administered as two 20 mg immediate release tablets daily for 3 days during 10 hrs overnight fasting state measured after 3 day. The format is ADME, organism-based. The settings on record: in vivo. The method in brief:
as §6

Data set [13] concerns Plasma. In words: Ratio of Ratio of AUC (0 to infinity) in healthy human plasma at 40 mg, po administered as two 20 mg immediate release tablets daily for 3 days during 10 hrs overnight fasting state measured after 1 day to Ratio of AUC (0 to infinity) in healthy human plasma at 40 mg, po administered as two 20 mg immediate release tablets daily for 3 days during 10 hrs overnight fasting state measured after 3 day. The data set is classed as ADME, organism-based. The conditions noted are these: in vivo. The method in brief:
as §6

Data set [14] in a line: Apparent volume of distribution with respect to the bioavailability in healthy human at 40 mg, po administered as two 20 mg immediate release tablets daily for 3 days during 10 hrs overnight fasting state measured after 1 day. The data set is classed as ADME, organism-based. The conditions noted are these: in vivo, read-out: Vc/F. The method, boiled down: as §2
Data set [15] deals with Homo sapiens. In words: Toxicity in healthy human assessed as occurrence of clinically relevant changes in vital signs at 40 mg, po administered daily for 3 days as two 20-mg immediate-release tablets during 10 hrs overnight fasting state. The format is organism-based. The conditions noted are these: in vivo. The method in brief: (§7)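 Healthy Caucasian men received single ascending doses (10–40 mg solution, 80 mg tablets) or 3-day daily tablet courses, all fasting, with randomized placebo controls. Supine blood pressure, heart rate and resting 12-lead ECG were recorded before and after dosing.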

The nature of data set [16]: Half life in healthy human plasma at 40 mg, po administered as two 20 mg immediate release tablets daily for 3 days during 10 hrs overnight fasting state measured after 3 day. The data set is classed as ADME, organism-based. The method in brief: as §5
A short description of data set [17]: Apparent oral clearance in healthy human at 80 mg, po administered as four 20 mg immediate release tablets daily for 3 days during 10 hrs overnight fasting state measured after 1 day. The conditions noted are these: in vivo. The format is ADME, organism-based. The method, boiled down: as §2
Data set [18] can be described thus: Mean residence time in healthy human at 10 mg, po administered as single ascending doses as solution during 10 hrs overnight fasting state. The format is ADME, organism-based. The settings on record: in vivo. The method in brief:
as §4

Data set [19] concerns Homo sapiens. In words: Toxicity in healthy human assessed as occurrence of changes in electrocardiogram parameters at 80 mg, po administered daily for 3 days as four 20-mg immediate-release tablets during 10 hrs overnight fasting state. The data set is classed as organism-based. The conditions noted are these: in vivo. The method, boiled down:
as §7

The nature of data set [20]: Apparent oral clearance in healthy human at 40 mg, po administered as two 20 mg immediate release tablets daily for 3 days during 10 hrs overnight fasting state measured after 1 day. The data set is classed as ADME, organism-based. The conditions noted are these: in vivo. The method in brief:
as §2

≈ marks a conversion by molar mass, not a printed value.

As usually defined, the CL/F is clearance divided by bioavailability, as obtained after extravascular dosing. What is called AUC is the area under the concentration-time curve, a measure of exposure. Higher therefore signals high exposure. The Tmax is the time from dosing to the highest level. For orientation: Cmax means the maximum level reached in the sampled fluid or tissue. As usually defined, the half-life is the time needed for the level to fall by half in the phase considered. Low readings indicate fast loss, high ones slow loss. Usually IC50 stands for the concentration needed to halve the response being measured. A word on the MRT: it is the average time that molecules of a dose stay in the body. As to `C[C@H]1[C@H](N2CCS(=O)(=O)CC2)O[C@@H]2O[C@@]3(C)CC[C@H]4[C@H](C)CC[C@@H]1[C@@]24OO3` [ARTEMIFONE], the Vd/F in data set [1] was found to be 14.5 L/kg; in data set [14], 12.8 L/kg. Moreover, the Activity result with Homo sapiens [2], with Homo sapiens [15] and in the data set on Homo sapiens [19] was “Non-toxic” in each case. The CL/F in data set [3] is 3950 mL/min; in data set [6], 4740 mL/min; in data set [17] it was 3880 mL/min; in data set [20], 3630 mL/min. Also, the AUC at 10 h in data set [4] turned out to be 191 ng·h/mL; in data set [11] it was 65.7 ng·h/mL. For the same compound, the values for the Tmax in data set [5] and in data set [7] were 15 min and 30 min, respectively. The compound further had a Cmax in data set [8] of 40 ng/mL. Also, the half-life in data set [9] is 184 min; in data set [16], 262 min. Further, in the data set on Plasmodium falciparum, the IC50 is 0.6 ng/mL (≈ 1.49 nM). For the same compound, the Ratio was 84% in the data set on Plasma [10], 98.5% in the data set on Plasma [12] and 104% in the data set with Plasma [13]. The MRT in [18] was determined as 58.8 min.
